# Bioassay records deposited in PubChem BioAssay by several laboratories.
# WT yeast gro inh – growth inhibition of WT strain, primary screen, mitochondrial fusion inhibitor project, WT and mutant strains, chemical genetic. mitochondrial fusion phenotypic screen. inhibition, % at 10 µM. 2.1% of 190,000 active; in the data active means inhibition above about 58%; tested in S. cerevisiae
# Cl transport mod – KCC2 cotransporter modulators, thallium flux, primary screen, cell-based, HEK293 KCC2, FluoZin-2 fluorescence, MLSMR; Solute carrier family 12 member 5 (Homo sapiens), Q9H2X9; KCC2 cells, thallium flux FluoZin-2 fluorescence; B-score of Tl+ flux slope (higher = more flux/activation; lower = inhibition) at 10 µM; 2.2% of 190,000 active;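 active means thallium flux slope and its plate-corrected score both differing from the plate sample mean at a set confidence after two filtering rounds, in either direction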;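 further: slope of fluorescence scaled to starting intensity during 10 to 20 s after thallium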
# b-catenin transl – modulators of beta-catenin nuclear translocation, primary screen, imaging, HeLa cells, immunofluorescence, high-content; nuclear translocation activity, % at 5 µM; 0.3% of 190,000 active; AID 1665, 2009;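 active means nuclear translocation activity above 50% at 5 µM, with a well cell count of 50 or more; inconclusive means wells under 50 cells across six images, flagged as toxic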;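 further: per-cell ratio of nuclear to cytoplasmic median beta-catenin stain intensity; plate controls were DMSO negative control for no effect and GSK-3 inhibitor IX positive control for full effect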
#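 Test system: human HeLa cells, native beta-catenin. Compound dosing: 5 µM primary single dose, 0.1% DMSO, 0.02–20 µM confirmation series. Incubation: compound exposure 24 h at 37°C. Detection: beta-catenin immunostaining with DAPI counterstain, 20x imaging, 6 fields/well. Read-out basis: Nuclear/cytoplasmic beta-catenin signal ratio, % activation.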
# MT stabilize HCS – microtubule stabilizers in HeLa cells, primary screen, imaging, high-content imaging; AID 2205, 2009; 0.83% of 200,000 active; HeLa tubulin immunostaining HCS, 24 h; share of cells brighter than vehicle mean+2SD; % tubulin-high responders, % at 10 µM;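 active means plate Z-score above 3 for both tubulin-high and condensed-nucleus cell shares, with cell loss under 80%, at 10 µM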;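 further: anti alpha tubulin signal scored within the nucleus-defined area of each cell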
# Pf gamet viab – late stage P. falciparum gametocyte viability inhibitors, primary screen, ATP luminescence, HTS; P. falciparum stage V gametocytes, 24 h; inhibition, % at 10.9 µM; 0.065% of 150,000 active; AID 743093, 2013;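 active means inhibition above the mean plus 3 SD of compounds within the control limits, set per campaign, cut at about 38% in these data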;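 further: 0% = DMSO wells and 100% = medium only without gametocytes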
# KCC2 secondary – KCC2 modulators in sodium-free buffer, confirmation, cell-based, HEK293 KCC2, thallium flux, secondary assay. shares compounds with Cl transport mod. FluoZin2 fluorescence; hits give high values. normalised thallium flux (F/F0 slope) at 10 µM. 15% of 3,700 active. AID 1713, 2009;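 active means thallium flux slope above the same plate's solvent-only control mean plus 3 SD; inconclusive means the two replicate wells disagree; inactive means no significant difference from solvent-only control wells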
# KCC2 bumet counter – thallium flux persisting under bumetanide in KCC2 cells, confirmation, counter-screen for KCC2 modulator project, cell-based, HEK293 KCC2, FluoZin2, secondary assay 3; shares compounds with Cl transport mod; HEK293-KCC2 + bumetanide/ouabain; hits give high values; normalized thallium flux at 10 µM; 49% of 3,700 active; AID 1714, 2009;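 active means thallium entry rate above the same plate's blocked-transporter control wells by more than 3 SD; inconclusive means the two repeat wells disagree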;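 further: raw slope of fluorescence over initial fluorescence between 10 and 20 s after thallium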
# KCC2 sec2 – KCC2 modulators without ouabain present, confirmation, cell-based, HEK293 KCC2, thallium flux, FluoZin2, secondary assay 2 | shares compounds with Cl transport mod | normalized thallium flux at 10 µM | 23% of 3,700 active | thallium flux FluoZin2 fluorescence; actives lie on both sides; F/F0 rise rate, 10–20 s post-thallium;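 active means thallium flux slope more than 3 SD above or below the plate's solvent-only control mean, mostly below; inconclusive means the two repeat wells disagreed; inactive means no significant shift from solvent-only controls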;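 further: raw slope with 0.1% DMSO as baseline and bumetanide as block control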
# HEK293 Tl flux – thallium flux modulation in parental HEK cells, confirmation, counter-screen for KCC2 modulator project, cell-based, counterscreen 1; 46% of 3,700 active; shares compounds with Cl transport mod; thallium flux rate (normalised fluorescence) at 10 µM; HEK293 parental cells, thallium flux FluoZin2, ouabain; baseline-ratio fluorescence slope, 10–20 s after thallium;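 active means thallium flux rate significantly above the same plate's solvent-only control wells, beyond their mean plus 3 SD; inconclusive means the two replicate wells gave conflicting results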
# KCC2 ouabain – KCC2 inhibitors and activators, ouabain retest, confirmation, HEK-KCC2 cells | raw Tl+ flux slope (below DMSO = inhibition, above = activation) at 10 µM | AID 1717, 2009 | HEK293-KCC2, thallium flux FluoZin2 fluorescence; bidirectional: low = inhibitor, high = activator | shares compounds with Cl transport mod | 48% of 3,700 active;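 active means thallium flux slope beyond 3 SD from same-plate DMSO control mean in most replicates, usually higher, sometimes lower; inconclusive means repeat tests gave conflicting results; inactive means no significant difference from controls in most replicates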;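 further: slope of initial-normalized fluorescence between seconds 10 and 20 after thallium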
# HEK counter2 – native HEK Tl+ uptake effects, second counter-screen – HEK cells, counterscreen 2, counter-screen for KCC2 modulator project, confirmation. thallium flux slope at 10 µM. AID 1718, 2009. HEK293 parental, thallium flux FluoZin-2 fluorescence slope. 33% of 3,700 active. shares compounds with Cl transport mod;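 active means thallium flux slope above the same plate's solvent-control mean plus 3 SD in both duplicate wells; inconclusive means duplicate wells that disagreed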;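 further: run without ouabain in cells lacking the KCC2 cotransporter; slope of fluorescence scaled to its starting value between 10 and 20 s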
# An asterisk follows results filed as active; ? = inconclusive; · = no result given. A selection: hits, their analogues and other compounds. The true share with any hit is near 4%.
SMILES,WT yeast gro inh,Cl transport mod,b-catenin transl,MT stabilize HCS,Pf gamet viab,KCC2 secondary,KCC2 bumet counter,KCC2 sec2,HEK293 Tl flux,KCC2 ouabain,HEK counter2
Cn1c(SCC(=O)NCCN2C(=O)CSC2=O)nc2ccccc2c1=O,3.9,6.37*,1.8,5.8,·,0.0185,0.0126*,?,0.0122*,0.0198,0.0165*
CCNC(=S)N=Nc1c(O)n(Cc2ccc(Cl)cc2)c2ccccc12,-36.6,13.9*,-1.7,3.2,15.7,0.0116*,0.0711*,0.0296,0.0305*,0.0406*,0.0113*
COc1ccc(C(=O)Nc2cccc3cccnc23)cc1OC,16.6,-6.28*,·,1.2,·,0.00838,0.00526,0.0323,0.00666,0.0202,0.0101
COc1cccc(C2CC(c3ccc(Br)cc3)=NN2C(=O)c2ccncc2)c1OC (stereo not given),36.6,-0.975,-6.5,11.6,4.6,·,·,·,·,·,·
COc1ccccc1/C=C1\SC(=S)N(CC(=O)Nc2nnc(C)s2)C1=O,2.8,-1.77,-1.3,5.6,·,·,·,·,·,·,·
Oc1cccc(NC(=S)Nc2ccc(SC(F)F)cc2)c1,47.8,-1.04,0.9,2.2,18.7,·,·,·,·,·,·
COc1ccc(N2CCN(C(c3nnnn3CCc3ccccc3)C(C)C)CC2)cc1 (stereo not given),6.2,-0.663,-4.0,3.8,·,·,·,·,·,·,·
Cc1[nH]c2ccccc2c1-c1csc(NC(=O)CSCCO)n1,5.0,-1.7,0.8,3.6,-12.7,·,·,·,·,·,·
CCC(=O)Nc1ccc(NC(=O)c2ccco2)cc1,-1.3,·,-2.7,5.3,9.1,0.0103,0.00938*,0.0338,0.00905*,0.0227,?
COc1ccc(C2C(C#N)=C(N)Oc3cc(C)[nH]c(=O)c32)c(OC)c1OC (stereo not given),6.1,·,1.2,1.5,·,0.00931,0.00631,0.0341,0.00876,0.0195,0.0121
CCN1C(=O)/C(=C/c2cc(C)n(C)c2C)SC1=Nc1ccc(OC)cc1,16.3,1.01,·,4.1,·,·,·,·,·,·,·
CCOC(=O)Cc1csc(NC(=O)/C=C/c2ccc(OC)cc2)n1,17.1,-0.587,0.8,2.4,-6.4,·,·,·,·,·,·
Fc1ccc(Nc2nc(Oc3ccccc3F)nc(N3CCCC3)n2)cc1,8.0,·,-5.3,1.5,·,0.00728,0.00635,0.0291,0.00699,0.0197,0.00968
COC(=O)N/N=C(\C)c1ccc(-n2ccnc2)cc1,-10.0,·,-1.5,2.1,-13.7,·,·,·,·,·,·
CCN(CC)C(=O)c1ccc2c(c1)nnn2C,6.2,0.024,2.0,4.1,-0.7,·,·,·,·,·,·
Cc1cccc(C)c1NC(=O)CN(C1CCCCC1)S(C)(=O)=O,·,·,·,·,5.9,·,·,·,·,·,·
CN(C)S(=O)(=O)c1ccc(C(=O)Nc2ccccc2C(=O)O)cc1,-17.2,-4.13*,-9.0,5.1,30.8,0.00943,0.00547,0.0292,0.00719,0.022,?
O=C1OC(c2cccs2)=N/C1=C\c1ccc(-c2ccccc2Cl)o1,-6.1,·,?,3.7,·,0.00589,0.00448,0.0282,0.00489*,?,0.00883
C/C(=N/OC(=O)c1ccccc1)c1oc(C)nc1C,·,-1.6,0.3,·,10.4,·,·,·,·,·,·
CCCCC(=O)Oc1ccccc1C1SCc2cc(C)c(C)cc2CS1,8.0,0.653,-0.5,2.4,-8.5,·,·,·,·,·,·
O=C(Cn1c(NCCO)nc2ccccc21)NCCc1ccc(F)cc1,9.0,-0.703,-1.9,3.2,12.0,·,·,·,·,·,·
O=C(Nc1nc(-c2ccccn2)cs1)C1CC(=O)N(c2ccc3c(c2)OCCO3)C1 (stereo not given),-3.5,-3*,0.4,3.9,8.0,0.00719,0.00781,0.0293,0.00749,0.0178*,0.0111*
CN(C)CCCNc1ccc(S(N)(=O)=O)cc1[N+](=O)[O-],-15.1,2.81*,-0.7,3.2,13.2,0.01,0.00577,0.0332,0.00881,0.0199,0.0112
Cc1[nH]nc(N)c1N=Nc1ccc(Br)cc1,55.2,1.12,6.9,3.1,·,·,·,·,·,·,·
CCC(C)n1c(SCC(=O)NC(=O)c2cccn2C)nc2ccccc2c1=O (stereo not given),25.0,21.9*,0.3,5.0,-34.2,0.0159*,0.0964*,0.0372,0.0372*,0.0424*,0.0166*
SMILES,WT yeast gro inh,Cl transport mod,b-catenin transl,MT stabilize HCS,Pf gamet viab,KCC2 secondary,KCC2 bumet counter,KCC2 sec2,HEK293 Tl flux,KCC2 ouabain,HEK counter2
O=C(Nc1nc(-c2ccncc2)cs1)c1ccco1,9.3,·,-2.0,3.5,·,0.00749,0.00417,0.0314,0.0074,0.0198,0.00931
CCN(CC)c1ccc(C(=O)Nc2cccc(F)c2)cc1,5.5,-3.3*,0.1,41.8,·,0.0185,0.00384,0.0269,?,0.0135,0.00943
Cc1ccccc1NC(=O)c1c2c(nc3ccccc13)CCC2,10.9,0.0922,-1.1,4.8,-6.7,·,·,·,·,·,·
O=C(CCCN1C(=O)/C(=C/c2ccccc2Cl)SC1=S)NNC(=O)c1cccnc1,·,-4.91*,0.7,·,-6.2,0.00901,0.00502,0.031,0.00692,0.0165*,0.0106
COc1ccc(N(CC(=O)N2CCC(Cc3ccccc3)CC2)S(C)(=O)=O)cc1,29.8,-4.95*,0.8,3.4,-10.6,0.006,0.00384,?,0.00612*,0.0153*,0.0101
O=S1(=O)C=C(SCc2cccc(Cl)c2)Nc2ccccc21,-10.5,-3.36*,·,2.7,9.6,?,0.00541,0.0297,0.00724,0.0159*,0.0102
COc1ccc(CNS(=O)(=O)NCc2ccc(C)cc2)cc1OC,-11.1,-0.764,-1.0,4.3,3.1,·,·,·,·,·,·
